Experimental data reported in paper PMC3215888 (Cancer Chemotherapy and Pharmacology, 2011).
Like-named read-outs stand apart in the source and are kept apart here.

Assays:
[1] = tested on: ALL-2 ALL B-precursor xenograft; assay: ALL xenograft; format: in vivo, mice
Summary of the method: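 Female NOD/scid mice inoculated intravenously with leukemia cells, 8 per group. Test compound suspended in 10% 2-hydroxypropyl-β-cyclodextrin/1% sodium bicarbonate in water. Given by oral gavage twice daily, 5 days weekly for 3 weeks, at 20.8, 10.4, 5.2 or 2.6 mg/kg. Blood %hCD45 of leukocytes tracked; event = hCD45 reaching 25%. EFS by Kaplan–Meier, exact log-rank vs controls. Median group response from individual scores.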

[2] = tested on: CHLA-25 Ewing sarcoma cell line; assay: DIMSCAN in vitro testing, 96 h; format: cell-based; conditions: for IC50: 96 h
Summary of the method: (§1)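 Neuroblastoma and Ewing sarcoma lines, STR-verified and maintained as in the originators' reports. Exposed for 96 h to test compound (DMSO stock diluted in medium) at 1 nM–10 μM. Viable cells quantified by fluorescein diacetate fluorescence with DIMSCAN digital image microscopy. Absolute IC50 = concentration giving 50% growth inhibition vs controls. Relative IC50 = concentration giving 50% of the maximum inhibitory effect.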

[3] = tested on: SMS-SAN neuroblastoma cell line; assay: DIMSCAN in vitro testing, 96 h; format: cell-based; conditions: for IC50: Neuroblastoma cell, 96 h
Summary of the method: as §1

[4] = tested on: TC-71 Ewing sarcoma cell line; assay: DIMSCAN in vitro testing, 96 h; format: cell-based; conditions: for IC50: TC-71, 96 h
Summary of the method: as §1

[5] = tested on: NB-1643 neuroblastoma cell line; assay: DIMSCAN in vitro testing, 96 h; format: cell-based; conditions: for IC50: NB-1643, 96 h
Summary of the method: as §1

[6] = tested on: solid tumor and ALL xenograft models; assay: EFS activity across all xenograft models at the MTD; format: in vivo, mice; conditions: MTD 20.8 mg/kg
[7] = tested on: NB-EBc1 Neuroblastoma xenograft; format: in vivo, mice
Summary of the method: (§2)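 Female CB17 scid mice bearing subcutaneous tumors, 10 per group. Dosed by oral gavage twice daily, 5 days weekly for 6 weeks, at 20.8, 10.4, 5.2 or 2.6 mg/kg, in 10% 2-hydroxypropyl-β-cyclodextrin/1% sodium bicarbonate. Event = quadrupled tumor volume; EFS by Kaplan–Meier, exact log-rank test. Per-mouse scores PD/SD/PR (≥50% regression)/CR (<0.10 cm3)/MCR; group median reported. PR, CR and MCR count as objective responses.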

[8] = tested on: NB-1382 Neuroblastoma xenograft; format: in vivo, mice; conditions: 20.8 mg/kg
Summary of the method: as §2

[9] = tested on: A-673 Ewing sarcoma cell line; assay: DIMSCAN in vitro testing, 96 h; format: cell-based; conditions: for IC50: Homo sapiens, A673, 96 h
Summary of the method: as §1

[10] = tested on: NB-SD Neuroblastoma xenograft; format: in vivo, mice
Summary of the method: as §2

[11] = tested on: CHLA-136 neuroblastoma cell line; assay: DIMSCAN in vitro testing, 96 h; format: cell-based; conditions: for IC50: Neuroblastoma cell, 96 h
Summary of the method: as §1

[12] = tested on: TC-32 Ewing sarcoma cell line; assay: DIMSCAN in vitro testing, 96 h; format: cell-based; conditions: for IC50: Homo sapiens, TC-32, 96 h
Summary of the method: as §1

[13] = tested on: LA–N-6 neuroblastoma cell line; assay: DIMSCAN in vitro testing, 96 h; format: cell-based; conditions: for IC50: Neuroblastoma cell, 96 h
Summary of the method: as §1

Q: Which results are given for COc1cc(Nc2ncc3c(n2)-c2ccc(Cl)cc2C(c2c(F)cccc2OC)=NC3)ccc1C(=O)O [MLN8237]?
A: EFS T/C ([1]; 2.6 mg/kg): 2.3; EFS activity ([1]; 2.6 mg/kg): Int; Estimate of median time to event ([1]; 2.6 mg/kg): 25.2 days; Median group response ([1]; 2.6 mg/kg): PD2 (if the TGD value >1.5, the mouse was considered PD2); Response activity ([1]; 2.6 mg/kg): Int; Median RTV/hCD45 at end of study ([1]; 2.6 mg/kg): >25%; EFS T/C ([1]; 5.2 mg/kg): >3.8; EFS activity ([1]; 5.2 mg/kg): Int; Response activity ([1]; 5.2 mg/kg): High; Median RTV/hCD45 at end of study ([1]; 5.2 mg/kg): >25%; EFS T/C ([1]; 10.4 mg/kg): >3.8; EFS activity ([1]; 10.4 mg/kg): Int; Response activity ([1]; 10.4 mg/kg): High; Median RTV/hCD45 at end of study ([1]; 10.4 mg/kg): 3.1%; EFS T/C ([1]; 20.8 mg/kg): >3.8; EFS activity ([1]; 20.8 mg/kg): High; Median group response ([1]; 20.8 mg/kg): MCR; Response activity ([1]; 20.8 mg/kg): High; Median RTV/hCD45 at end of study ([1]; 20.8 mg/kg): 0.3%; IC50 ([2]; read-out: Absolute IC50): 168 nM; IC50 ([2]; read-out: Relative IC50): 58 nM; Ymin ([2]; CHLA-25, minimum T/C): 30.1%; IC50 ([3]; read-out: Absolute IC50): 20 nM; IC50 ([3]; read-out: Relative IC50): 18 nM; Ymin ([3]; SMS-SAN, minimum T/C): 5.9%; IC50 ([4]; read-out: Absolute IC50): 102 nM; IC50 ([4]; read-out: Relative IC50): 100 nM; Ymin ([4]; TC-71, minimum T/C): 10.0%; IC50 ([5]; read-out: Absolute IC50): 37 nM; IC50 ([5]; read-out: Relative IC50): 32 nM; Ymin ([5]; NB-1643, minimum T/C): 10.2%; evaluable lines meeting the criteria for high activity (EFS T/C) [6]: Eight out of 11; EFS T/C ([7]; 2.6 mg/kg): 1.7; EFS activity ([7]; 2.6 mg/kg): Low; Estimate of median time to event ([7]; 2.6 mg/kg): 9.6 days; Median group response ([7]; 2.6 mg/kg): PD2 (if the TGD value >1.5, the mouse was considered PD2); Response activity ([7]; 2.6 mg/kg): Int; Tumor volume T/C ([7]; 2.6 mg/kg): 0.57; Median RTV/hCD45 at end of study ([7]; 2.6 mg/kg): >4; EFS T/C ([7]; 5.2 mg/kg): 2.0; EFS activity ([7]; 5.2 mg/kg): Low; Estimate of median time to event ([7]; 5.2 mg/kg): 11.3 days; Median group response ([7]; 5.2 mg/kg): PD2 (if the TGD value >1.5, the mouse was considered PD2); Response activity ([7]; 5.2 mg/kg): Int; Tumor volume T/C ([7]; 5.2 mg/kg): 0.44; Median RTV/hCD45 at end of study ([7]; 5.2 mg/kg): >4; EFS T/C ([7]; 10.4 mg/kg): 3.1; EFS activity ([7]; 10.4 mg/kg): Int; Estimate of median time to event ([7]; 10.4 mg/kg): 17.9 days; Median group response ([7]; 10.4 mg/kg): PD2 (if the TGD value >1.5, the mouse was considered PD2); Response activity ([7]; 10.4 mg/kg): Int; Tumor volume T/C ([7]; 10.4 mg/kg): 0.22; Median RTV/hCD45 at end of study ([7]; 10.4 mg/kg): >4; EFS T/C ([7]; 20.8 mg/kg): >7.2; EFS activity ([7]; 20.8 mg/kg): High; Median group response ([7]; 20.8 mg/kg): MCR; Response activity ([7]; 20.8 mg/kg): High; Tumor volume T/C ([7]; 20.8 mg/kg): 0.15; Median RTV/hCD45 at end of study ([7]; 20.8 mg/kg): 0.3; EFS T/C [8]: >1.7; Median group response [8]: PD2 (if the TGD value >1.5, the mouse was considered PD2); Response activity [8]: Int; Tumor volume T/C [8]: 0.31; Median RTV/hCD45 at end of study ([8]; RTV): 2.1; Ymin ([9]; A-673, minimum T/C): 13.1%; IC50 ([9]; read-out: Absolute IC50): 32 nM; IC50 ([9]; read-out: Relative IC50): 30 nM; EFS T/C ([10]; 2.6 mg/kg): 1.6; EFS activity ([10]; 2.6 mg/kg): Low; Estimate of median time to event ([10]; 2.6 mg/kg): 15.2 days; Median group response ([10]; 2.6 mg/kg): PD1 (if the TGD value ≤1.5, that mouse was considered PD1); Response activity ([10]; 2.6 mg/kg): Low; Tumor volume T/C ([10]; 2.6 mg/kg): 0.59; Median RTV/hCD45 at end of study ([10]; 2.6 mg/kg): >4; EFS T/C ([10]; 5.2 mg/kg): 2.2; EFS activity ([10]; 5.2 mg/kg): Int; Estimate of median time to event ([10]; 5.2 mg/kg): 20.9 days; Median group response ([10]; 5.2 mg/kg): PD2 (if the TGD value >1.5, the mouse was considered PD2); Response activity ([10]; 5.2 mg/kg): Int; Tumor volume T/C ([10]; 5.2 mg/kg): 0.60; Median RTV/hCD45 at end of study ([10]; 5.2 mg/kg): >4; EFS T/C ([10]; 10.4 mg/kg): 3.9; EFS activity ([10]; 10.4 mg/kg): Int; Estimate of median time to event ([10]; 10.4 mg/kg): 37.5 days; Median group response ([10]; 10.4 mg/kg): PD2 (if the TGD value >1.5, the mouse was considered PD2); Response activity ([10]; 10.4 mg/kg): Int; Tumor volume T/C ([10]; 10.4 mg/kg): 0.50; Median RTV/hCD45 at end of study ([10]; 10.4 mg/kg): >4; EFS T/C ([10]; 20.8 mg/kg): >4.4; EFS activity ([10]; 20.8 mg/kg): High; Response activity ([10]; 20.8 mg/kg): Int; Tumor volume T/C ([10]; 20.8 mg/kg): 0.47; Median RTV/hCD45 at end of study ([10]; 20.8 mg/kg): 0.9; Ymin ([11]; CHLA-136, minimum T/C): 10.4%; IC50 ([11]; read-out: Absolute IC50): 39 nM; IC50 ([11]; read-out: Relative IC50): 36 nM; IC50 ([12]; read-out: Absolute IC50): 39 nM; IC50 ([12]; read-out: Relative IC50): 34 nM; Ymin ([12]; TC-32, minimum T/C): 6.5%; Ymin ([13]; LA–N-6, minimum T/C): 32.1%; IC50 ([13]; read-out: Absolute IC50): 54 nM; IC50 ([13]; read-out: Relative IC50): 31 nM
